# Results reported in ChEMBL document CHEMBL1153806, “Preclinical efficacy of a carboxylesterase 2-activated prodrug of doxazolidine” (J Med Chem, 2009).
# The source made the active and inactive calls. The calls are words filed in the database; no cut-off is given here.
# Columns and labels:
# NCI-H1435 = test: Antitumor activity against human NCI-H1435 cells expressing CES2 gene xenografted in athymic nude mouse assessed as slowing of tumor growth at 4 mg/kg, iv administered as three weekly infusion from day 21 to 56 after tumor implantation; assay type: functional, organism-based; set-up: dose 4 mg/kg
# In short: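 Athymic nude females, 4–6 weeks old, given ~2 × 10⁶ H1435 cells s.c. in the left flank on day 0; 10 mice/group. I.v. tail-vein doses (Dox-equivalent mg/kg) in 5% DMSO/95% D5W on days 7, 14 and 21, with all groups retreated on days 56, 63 and 70; vehicle controls. Caliper volume π × short² × long/6. Cube roots analysed with day-7 size as baseline covariate, by period.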
# Mus musculus = test: Toxicity in athymic nude mouse xenografted with human NCI-H1435 cells expressing CES2 gene assessed as occurrence of fatty liver administered with six iv injection of 3 mg/kg by hematoxylin/eosin staining-based microscopy; assay type: organism-based; set-up: dose 3 mg/kg, route intravenous; settings: in vivo
# In short: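 Hearts and livers taken from the H1435 nude-mouse study (six i.v. injections) after CO₂/cervical dislocation. Fixed in 10% formalin for 24 h, paraffin-embedded, and cut at 4 µm. Slides deparaffinized in xylene and ethanol, stained with Mayer's hematoxylin for 2 min, blued in 1% ammonium hydroxide, and counterstained with eosin for 30 s. Examined by light microscopy.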
smiles,measurement,setting,value
CCCCCOC(=O)Nc1ccc(COC(=O)N2CO[C@@H]3[C@H](C)O[C@@H](O[C@H]4C[C@](O)(C(=O)CO)Cc5c(O)c6c(c(O)c54)C(=O)c4c(OC)cccc4C6=O)C[C@@H]32)cc1,Activity,NCI-H1435,inactive
same,Activity,Mus musculus,Non-toxic
